In ChEMBL document CHEMBL1149170, “Khellinone derivatives as blockers of the voltage-gated potassium channel Kv1.3: synthesis and immunosuppressive activity” (J Med Chem, 2004):

Legend:
[1] = biological target: T1, Potassium voltage-gated channel subfamily A member 3 (Homo sapiens, UniProt P22001); assay: Dissociation constant for the blockage of voltage-gated potassium channel subunit Kv1.3 in human lymphocytes; format: cell-based
[2] = Selectivity for Kv1.3 voltage-gated K+ channel over IKCa1 [Ca2+] activated K+ channel
Outline: (§1)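 Ringer bath, KF/EGTA pipette. Kv1.1, Kv1.2, Kv1.5, Kv1.7 and IKCa1 recorded in stably or transiently expressing cells. Kd from Hill fit to reduction in current area. Each compound 2–3 times at 3–5 concentrations.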

Homo sapiens = species: Homo sapiens; assay: Inhibition of anti-CD3 dependent human T cell proliferation; format: functional
Outline: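 PBMCs from healthy volunteers, isolated on a density gradient, seeded at 2×10^5 cells/well in supplemented RPMI 1640. Compound preincubation 60 min, then anti-CD3 antibody 50 ng/mL for 48 h. [3H]thymidine added for the last 6 h; incorporation counted by scintillation. Normalized to maximal control incorporation. Triplicate.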

[3] = Selectivity for Kv1.3 over Kv1.1 voltage-gated potassium channel subunit; outline: as §1
[4] = Selectivity for Kv1.3 over Kv1.2 voltage-gated potassium channel subunit; outline: as §1
[5] = Selectivity for Kv1.3 over Kv1.7 voltage-gated potassium channel subunit; outline: as §1
[6] = Selectivity for Kv1.3 over Kv1.5 voltage-gated potassium channel subunit; outline: as §1
[7] = biological target: T1, Potassium voltage-gated channel subfamily A member 3; assay: Dissociation constant for the blockade of voltage-gated potassium channel subunit Kv1.3 in human lymphocytes; no effect when tested at 1 uM; format: cell-based
Outline: (§2)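 Whole-cell patch clamp on cells stably expressing Kv1.3, holding potential −80 mV. Bath: Ringer (160 mM NaCl, 4.5 mM KCl, 2 mM CaCl2, 1 mM MgCl2, 10 mM HEPES, pH 7.4). Pipette: 134 mM KF, 2 mM MgCl2, 10 mM HEPES, 10 mM EGTA, pH 7.2. 500-ms pulses to 40 mV every 45 s. Single test concentration only.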

[8] = biological target: T1, Potassium voltage-gated channel subfamily A member 3; assay: Dissociation constant for blockade of voltage-gated potassium channel subunit Kv1.3 in human lymphocytes; no effect when tested at 10 uM; format: cell-based; outline: as §2

T1 sequence (P22001 whole entry): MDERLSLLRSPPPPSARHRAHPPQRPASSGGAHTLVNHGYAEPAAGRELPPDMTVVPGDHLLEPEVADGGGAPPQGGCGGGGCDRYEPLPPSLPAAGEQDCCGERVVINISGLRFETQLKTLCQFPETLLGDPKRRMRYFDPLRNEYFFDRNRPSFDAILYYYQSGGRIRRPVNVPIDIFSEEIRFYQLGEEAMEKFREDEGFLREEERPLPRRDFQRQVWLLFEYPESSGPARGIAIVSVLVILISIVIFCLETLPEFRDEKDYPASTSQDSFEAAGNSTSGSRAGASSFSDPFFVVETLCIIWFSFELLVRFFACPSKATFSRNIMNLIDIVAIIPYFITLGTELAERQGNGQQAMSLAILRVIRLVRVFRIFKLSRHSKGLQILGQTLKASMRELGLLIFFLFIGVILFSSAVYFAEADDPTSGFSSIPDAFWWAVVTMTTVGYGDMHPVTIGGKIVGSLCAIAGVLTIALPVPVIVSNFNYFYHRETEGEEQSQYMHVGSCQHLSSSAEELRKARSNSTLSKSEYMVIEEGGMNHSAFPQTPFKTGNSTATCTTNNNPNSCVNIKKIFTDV

In the case of `COc1c(C(C)=O)c(OCc2cccc(COc3c(C(C)=O)c(OC)c4ccoc4c3OC)c2)c(OC)c2occc12`, the Kd [1] is reported as 0.56 µM.
With `COc1c(C(=O)/C=C/c2ccccc2)c(O)c(OC)c2occc12` the Kd [2] was greater than 100 µM, the EC50 (Homo sapiens) was 0.6 µM and the Kd [3] was 1.2 µM. It also gave a Kd [4] greater than 50 µM, a Kd [5] of 10 µM and a Kd [6] of 5.1 µM.
`COc1c(C(C)=O)c(O)cc2occc12` showed a Kd [1] of 100 µM.
In the case of `COc1c(C(=O)/C=C/c2cc(Br)cs2)c(O)c(OC)c2occc12`, the Kd [1] is reported as 0.8 µM.
`Nc1ccncc1` [DALFAMPRIDINE] showed a Kd [2] of 29 µM, a Kd [3] of 290 µM and a Kd [4] of 590 µM. For the same compound, the Kd [6] was 270 µM.
With `COc1c(C(=O)/C=C/C=C/c2ccccc2)c(O)c(OC)c2occc12` the Kd [7] was “Not Active”.
`C=C1C[C@@]2(O)[C@@H]3CC[C@@]4(C)[C@@H]5C=CC(=O)OC[C@]5(C(C)OC(C)=O)[C@@H](OC(C)=O)[C@@H](OC(C)=O)[C@@H]4[C@@]3(C)[C@H](OC(C)=O)[C@H](OC(C)=O)[C@@]2(C)C2(C(=O)OC)O[C@H]12` (stereo partly specified) [CORREOLIDE] showed an EC50 (Homo sapiens) of 0.3 µM and a Kd [1] of 0.1 µM.
For `COc1c(C(=O)/C=C/c2ccccc2)c(OCc2ccc(COc3c(C(=O)/C=C/c4ccccc4)c(OC)c4ccoc4c3OC)cc2)c(OC)c2occc12`, the Kd [7] was “Not Active”.
For `COc1c(C(C)=O)c(OCCCCCCCOc2c(C(C)=O)c(OC)c3ccoc3c2OC)c(OC)c2occc12`, the Kd [1] was 3 µM.
With `COc1c(C(=O)CCc2ccccc2)c(O)c(OC)c2occc12` the Kd [1] was 0.6 µM.
With `COc1c(C(C)=O)c(OCc2ccc(COc3c(C(C)=O)c(OC)c4ccoc4c3OC)c(C(=O)O)c2)c(OC)c2occc12` the Kd [1] was 5 µM.
With `COc1c(C(=O)/C=C/c2cccc(/C=C/C(=O)c3c(O)c(OC)c4occc4c3OC)c2)c(O)c(OC)c2occc12` the Kd [8] was “Not Active”.
`COc1c(/C(C)=N/N=C(\C)c2c(O)c(OC)c3occc3c2OC)c(O)c(OC)c2occc12` showed a Kd [1] of 70 µM.
`COc1c(C(C)=O)c(OCc2ccc(COc3cc4occc4c(OC)c3C(C)=O)cc2)cc2occc12` showed a Kd [1] of 1 µM.
With `COCCOCCOCCOCCOC(=O)c1cc(COc2c(C(C)=O)c(OC)c3ccoc3c2OC)ccc1COc1c(C(C)=O)c(OC)c2ccoc2c1OC` the Kd [8] was “Not Active”.
Compound `COc1c(C(=O)/C=C/c2ccccc2)c(O)cc2occc12` has a Kd [1] of 17 µM.
In the case of `COc1c(C(=O)/C=C/c2ccc(C)cc2)c(O)c(OC)c2occc12`, the Kd [1] is reported as 0.7 µM.
Work on `COc1c(C(C)=O)c(OCCCCCOc2c(C(C)=O)c(OC)c3ccoc3c2OC)c(OC)c2occc12` yielded a Kd [1] of 0.82 µM.
With `COc1c(C(C)=O)c(OCc2ccccc2)c(OC)c2occc12` the Kd [1] was 10 µM.
`COc1c(C(C)=O)c(OCCCCCCOc2c(C(C)=O)c(OC)c3ccoc3c2OC)c(OC)c2occc12` gave an EC50 (Homo sapiens) of 0.8 µM, a Kd [3] of 0.3 µM and a Kd [4] of 0.25 µM. It also gave a Kd [1] of 0.68 µM.
In the case of `COc1c(C(C)=O)c(OCCOCCOc2c(C(C)=O)c(OC)c3ccoc3c2OC)c(OC)c2occc12`, the Kd [1] is reported as 4 µM.
For `COc1c(C(C)=O)c(O)c(OC)c2occc12`, the Kd [1] was 50 µM.
With `COc1cccc(/C=C/C(=O)c2c(O)c(OC)c3occc3c2OC)c1` the Kd [2] was greater than 100 µM, the EC50 (Homo sapiens) was 1 µM and the Kd [3] was 2 µM. The Kd [4] was greater than 50 µM, the Kd [5] was greater than 50 µM and the Kd [1] was 0.8 µM. For the same compound, the Kd [6] was 20 µM.
With `COc1c(C(C)=O)c(OCc2cc(COc3c(C(C)=O)c(OC)c4ccoc4c3OC)cc(COc3c(C(C)=O)c(OC)c4ccoc4c3OC)c2)c(OC)c2occc12` the Kd [8] was “Not Active”.
Compound `COc1c(C(=O)/C=C/c2cccc(O)c2)c(O)c(OC)c2occc12` has a Kd [2] greater than 100 µM, an EC50 (Homo sapiens) of 1 µM and a Kd [3] of 1.7 µM. The Kd [4] was greater than 50 µM, the Kd [5] was 50 µM and the Kd [6] was 12 µM.
For `COc1c(C(C)=O)c(OCc2ccc(COc3c(C(C)=O)c(OC)c4ccoc4c3OC)cc2)c(OC)c2occc12`, the Kd [1] was 3.1 µM.
Work on `COc1c(C(=O)/C=C/c2cccs2)c(O)c(OC)c2occc12` yielded a Kd [1] of 1 µM.
`COc1c(C(C)O)c(OCc2ccc(COc3c(C(C)O)c(OC)c4occc4c3OC)cc2)c(OC)c2occc12` (stereo unspecified) showed a Kd [1] of 2 µM.
